In ChEMBL document CHEMBL4400539, “Discovery of a Novel Chemotype of Histone Lysine Methyltransferase EHMT1/2 (GLP/G9a) Inhibitors: Rational Design, Synthesis, Biological Evaluation, and Co-crystal Structure” (J Med Chem, 2019):
Calls of active or inactive are those of the source. No cut-off for these calls is given here.

Columns and labels:
[1] = target: T1, Histone-lysine N-methyltransferase EHMT2 (Homo sapiens, UniProt Q96KQ7); assay: Non-competitive inhibition of recombinant human G9a using biotinylated-Histone H3 peptide (1 to 21 residues) as substrate after 30 mins in presence of varying concentration of SAM by Lineweaver-Burk plot analysis
T1 sequence (Q96KQ7 whole entry): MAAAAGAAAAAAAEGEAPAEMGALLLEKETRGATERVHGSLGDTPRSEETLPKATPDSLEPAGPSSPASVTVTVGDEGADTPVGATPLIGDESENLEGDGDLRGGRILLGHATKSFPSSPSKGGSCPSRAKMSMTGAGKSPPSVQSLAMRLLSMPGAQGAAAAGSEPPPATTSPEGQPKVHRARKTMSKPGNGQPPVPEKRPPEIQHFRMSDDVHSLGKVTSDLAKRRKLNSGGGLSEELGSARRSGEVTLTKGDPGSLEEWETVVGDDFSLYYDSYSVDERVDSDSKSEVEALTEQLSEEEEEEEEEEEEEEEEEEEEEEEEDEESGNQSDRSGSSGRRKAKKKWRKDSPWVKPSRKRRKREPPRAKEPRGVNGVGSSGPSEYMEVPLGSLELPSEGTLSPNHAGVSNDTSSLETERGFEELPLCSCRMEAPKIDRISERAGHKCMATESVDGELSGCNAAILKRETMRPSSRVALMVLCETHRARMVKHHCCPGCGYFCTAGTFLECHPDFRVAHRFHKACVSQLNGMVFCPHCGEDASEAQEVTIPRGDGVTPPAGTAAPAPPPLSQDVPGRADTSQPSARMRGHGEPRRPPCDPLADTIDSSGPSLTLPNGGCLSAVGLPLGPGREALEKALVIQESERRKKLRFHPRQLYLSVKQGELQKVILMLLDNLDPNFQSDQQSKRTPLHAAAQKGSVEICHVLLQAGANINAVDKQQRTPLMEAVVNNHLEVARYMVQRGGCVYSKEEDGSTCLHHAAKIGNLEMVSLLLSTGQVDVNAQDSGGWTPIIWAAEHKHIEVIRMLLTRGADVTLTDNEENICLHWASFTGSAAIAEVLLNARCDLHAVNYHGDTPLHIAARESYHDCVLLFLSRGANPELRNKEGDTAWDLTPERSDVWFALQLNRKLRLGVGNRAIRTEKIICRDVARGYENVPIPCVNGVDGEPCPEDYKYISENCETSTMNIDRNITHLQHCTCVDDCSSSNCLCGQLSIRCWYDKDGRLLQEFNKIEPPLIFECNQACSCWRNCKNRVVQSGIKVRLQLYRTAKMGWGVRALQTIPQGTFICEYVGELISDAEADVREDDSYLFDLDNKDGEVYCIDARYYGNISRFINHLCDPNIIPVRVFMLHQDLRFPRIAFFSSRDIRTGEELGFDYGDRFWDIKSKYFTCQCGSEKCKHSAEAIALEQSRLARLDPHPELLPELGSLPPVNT

[2] = target: T2, Histone-lysine N-methyltransferase EHMT1 (Homo sapiens) (UniProt Q9H9B1); assay: Inhibition of recombinant human GLP at 25 uM using biotinylated-Histone H3 peptide (1 to 21 residues) after 30 mins by AlphaLISA assay relative to control
T2 sequence (whole entry): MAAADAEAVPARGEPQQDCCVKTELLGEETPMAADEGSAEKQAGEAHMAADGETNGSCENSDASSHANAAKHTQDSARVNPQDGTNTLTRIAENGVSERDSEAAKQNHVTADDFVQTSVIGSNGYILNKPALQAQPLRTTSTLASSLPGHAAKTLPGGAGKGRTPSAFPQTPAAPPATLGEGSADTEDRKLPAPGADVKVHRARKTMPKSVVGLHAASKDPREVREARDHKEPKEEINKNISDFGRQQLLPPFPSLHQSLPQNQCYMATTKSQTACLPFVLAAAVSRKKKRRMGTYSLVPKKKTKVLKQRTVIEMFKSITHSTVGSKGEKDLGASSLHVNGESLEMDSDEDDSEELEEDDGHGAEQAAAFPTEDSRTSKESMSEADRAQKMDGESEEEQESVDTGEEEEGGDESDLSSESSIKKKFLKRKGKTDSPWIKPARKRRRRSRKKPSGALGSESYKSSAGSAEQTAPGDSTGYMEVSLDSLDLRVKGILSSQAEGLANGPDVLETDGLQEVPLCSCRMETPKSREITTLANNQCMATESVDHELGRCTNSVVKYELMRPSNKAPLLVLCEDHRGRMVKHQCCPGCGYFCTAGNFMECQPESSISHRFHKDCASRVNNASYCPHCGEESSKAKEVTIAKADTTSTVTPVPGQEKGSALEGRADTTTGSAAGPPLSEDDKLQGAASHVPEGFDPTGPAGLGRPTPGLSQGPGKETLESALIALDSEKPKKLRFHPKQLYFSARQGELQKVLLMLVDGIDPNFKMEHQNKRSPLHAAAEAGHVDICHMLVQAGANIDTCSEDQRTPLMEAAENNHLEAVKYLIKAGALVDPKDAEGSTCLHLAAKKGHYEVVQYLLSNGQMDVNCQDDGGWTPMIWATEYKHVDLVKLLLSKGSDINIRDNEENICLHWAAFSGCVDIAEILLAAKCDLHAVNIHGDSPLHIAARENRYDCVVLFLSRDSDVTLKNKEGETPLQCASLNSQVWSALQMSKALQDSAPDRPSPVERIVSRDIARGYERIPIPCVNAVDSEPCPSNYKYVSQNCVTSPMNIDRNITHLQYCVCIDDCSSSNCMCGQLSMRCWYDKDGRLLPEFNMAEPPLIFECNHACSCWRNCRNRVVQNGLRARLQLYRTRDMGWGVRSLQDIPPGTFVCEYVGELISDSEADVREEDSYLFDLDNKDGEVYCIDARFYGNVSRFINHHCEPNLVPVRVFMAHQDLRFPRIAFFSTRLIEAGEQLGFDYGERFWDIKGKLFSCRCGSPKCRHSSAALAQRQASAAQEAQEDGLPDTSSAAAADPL

[3] = system: MCF7; assay: Cytotoxicity against human MCF7 cells assessed as reduction in cell viability at 0.05 to 50 uM after 24 hrs by MTT assay; type: cell-based; conditions: mcf7, 24 h
Procedure, shortened: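 MCF-7, MDA-MB-231 and U-343 cells exposed 24, 48 and 72 h to 0.05, 0.5, 5 and 50 μM compound; viability by MTT reduction to formazan versus vehicle; mean ± SD of at least three independent experiments.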

[4] = target: DNA (cytosine-5)-methyltransferase 3B (Homo sapiens) (UniProt Q9UBC3); assay: Inhibition of N-terminal GST-tagged recombinant full length human DNMT3b (2 to 853 residues) using bacteriophage lambda DNA as substrate preincubated for 20 mins followed by [3H]-SAM and measured after 60 mins by scintillation counting
[5] = target: T3, Histone-lysine N-methyltransferase EHMT2 (Homo sapiens) (UniProt Q96KQ7)
T3 sequence (whole entry): T1 sequence (Q96KQ7 whole entry)

[6] = Chemical stability of the compound in PBS buffer after 72 hrs by HPLC analysis; type: physicochemical
Procedure, shortened: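 Stability checked by HPLC after exposure to PBS over 72 h.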

COc1cc2c(cc1OCCCN1CCCC1)N=C(C1CCCCC1)CN=C2NC1CCN(C(C)C)CC1
Ki [1]: 3.6 nM | inhibition [2]: 98% | Activity [3]: Non-Toxic | inhibition [4]: inactive | Ka [5]: 550 | Stability [6]: Stable
